Where a SMILES comes first, the peptide text is derived from it. Bridges are numbered along the chain shown (N, C = ends). [ ]: non-standard residue; d: D form. Phe(4-Cl) = N[C@@H](Cc1ccc(Cl)cc1)C(=O)O; dPhe(4-Cl) = N[C@H](Cc1ccc(Cl)cc1)C(=O)O; 2Nal = N[C@@H](Cc1ccc2ccccc2c1)C(=O)O; d2Nal = N[C@H](Cc1ccc2ccccc2c1)C(=O)O; Abu = CC[C@H](N)C(=O)O

The test is filed under the species Rattus norvegicus. In words: In vitro GH release inhibiting potency on anterior pitutaries from adult male rats, relative to somatostatin. In kind it is functional. The gist of the method: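 Rat anterior pituitary cells (adult males, 200-250 g), trypsin/DNase dispersed, plated 2 × 10^5 cells/well, cultured 96 h at 37 °C in serum-supplemented DMEM. After washing, cells were pulsed 3 h at 37 °C with 1 nM GRF(1-29)NH2 ± graded analogue doses in medium 199/1% BSA, quadruplicate wells. Medium GH was measured by double-antibody RIA. Potency relative to somatostatin (=1.0) came from four-point assay (mean of ≥3 experiments) or IC50 comparison.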
Compound `C[C@H](NC(=O)[C@H](N)Cc1ccccc1)C(=O)N[C@@H](Cc1ccc(O)cc1)C(=O)N[C@H](Cc1c[nH]c2ccccc12)C(=O)N[C@@H](CCCCN)C(=O)N[C@H](C(=O)N[C@@H](C)C(=O)N[C@@H](Cc1ccc2ccccc2c1)C(N)=O)[C@@H](C)O` yielded a GHI of 16.
On to `CC(C)[C@H](NC(=O)[C@H](CCCCN)NC(=O)[C@@H](Cc1c[nH]c2ccccc12)NC(=O)[C@H](Cc1ccc(O)cc1)NC(=O)[C@H](Cc1ccccc1)NC(=O)[C@H](N)Cc1ccccc1)C(=O)N[C@@H](Cc1ccccc1)C(=O)N[C@H](Cc1ccc2ccccc2c1)C(N)=O` (H-[dF]FY[dW]KVF[d2Nal]-NH2), for which the GHI stood at 12500.
`C[C@H]1C(=O)NC(Cc2ccccc2)C(=O)NCCCCCCC(=O)N[C@@H](Cc2ccccc2)C(=O)NC(Cc2ccccc2)C(=O)N[C@H](Cc2c[nH]c3ccccc23)C(=O)NC(CCCCN)C(=O)N1C` (single isomer, unassigned) returned a GHI of 50.
`C[C@@H](O)[C@@H]1NC(=O)[C@H](CCCCN)NC(=O)[C@@H](Cc2c[nH]c3ccccc23)NC(=O)[C@H](Cc2ccc(O)cc2)NC(=O)[C@@H](NC(=O)[C@H](N)Cc2ccccc2)CSSC[C@@H](C(=O)N[C@@H](Cc2ccc3ccccc3c2)C(N)=O)NC1=O` registered a GHI of 0.05.
The value for `C[C@@H](O)[C@@H]1NC(=O)[C@H](CCCCN)NC(=O)[C@H](Cc2c[nH]c3ccc(Br)cc23)NC(=O)[C@H](Cc2ccccc2)NC(=O)[C@H](Cc2ccccc2)NC(=O)CCCCCCNC(=O)[C@H](Cc2ccccc2)NC1=O` (stereo in doubt) was 50; that for `CC1NC(=O)[C@H]([C@@H](C)O)NC(=O)C(CCCCN)NC(=O)[C@@H](Cc2c[nH]c3ccccc23)NC(=O)C(Cc2ccccc2)NC(=O)[C@@H]2CCCN2C1=O` (single isomer, unassigned; 58) was 16.7.
For `CC[C@@H]1NC(=O)[C@H](CCCCN)NC(=O)[C@@H](Cc2c[nH]c3ccccc23)NC(=O)[C@H](Cc2ccc(O)cc2)NC(=O)[C@@H](NC(=O)[C@H](N)Cc2ccccc2)CSSC[C@@H](C(=O)N[C@@H](Cc2ccc3ccccc3c2)C(N)=O)NC1=O` (H-[dF]CY[dW]K[Abu]C[2Nal]-NH2; disulfide 2-7) the value was 0.03.
`CC(C)[C@@H]1NC(=O)[C@H](CCCCN)NC(=O)[C@@H](Cc2c[nH]c3ccccc23)NC(=O)[C@H](Cc2ccc(O)cc2)NC(=O)[C@H](NC(=O)[C@H](N)Cc2ccc3ccccc3c2)CSSC[C@@H](C(=O)N[C@@H](Cc2ccc3ccccc3c2)C(=O)O)NC1=O` displayed a GHI of 1.12.
In turn, `CC(C)[C@H](NC(=O)[C@H](CCCCN)NC(=O)[C@@H](Cc1c[nH]c2ccccc12)NC(=O)[C@H](Cc1ccc(O)cc1)NC(=O)[C@H](C)NC(=O)[C@H](N)Cc1ccc(Cl)cc1)C(=O)N[C@@H](C)C(=O)N[C@@H](Cc1ccc2ccccc2c1)C(N)=O` (H-[dPhe(4-Cl)]AY[dW]KVA[2Nal]-NH2) yielded a GHI of 45.
`CC(C)[C@@H]1NC(=O)[C@H](CCCCN)NC(=O)[C@@H](Cc2c[nH]c3ccccc23)NC(=O)[C@H](Cc2ccc(O)cc2)NC(=O)[C@@H](NC(=O)[C@H](N)Cc2ccc3ccccc3c2)CSSC[C@@H](C(=O)N[C@H](C(N)=O)[C@@H](C)O)NC1=O` had a GHI of 0.83.
For `C[C@@H](O)[C@@H]1NC(=O)[C@H](CCCCN)NC(=O)[C@@H](Cc2c[nH]c3ccccc23)NC(=O)[C@H](Cc2c[nH]c3ccccc23)NC(=O)[C@H](Cc2ccccc2)NC(=O)CCCCCCNC(=O)[C@H](Cc2ccccc2)NC1=O` (stereo in doubt) the value was 16.7.
Regarding `C[C@@H](O)[C@H](NC(=O)[C@H](Cc1ccccc1)NC(=O)[C@@H](NC(=O)[C@H](CCCCN)NC(=O)[C@@H](Cc1c[nH]c2ccccc12)NC(=O)[C@H](Cc1ccc(O)cc1)NC(=O)[C@H](Cc1ccc(Cl)cc1)NC(=O)[C@H](N)Cc1ccc2ccccc2c1)[C@@H](C)O)C(N)=O` (H-[d2Nal][Phe(4-Cl)]Y[dW]KTFT-NH2), the GHI is 17.
Regarding `C[C@@H](O)[C@@H]1NC(=O)C(CCCCN)NC(=O)[C@@H](Cc2c[nH]c3ccccc23)NC(=O)C(Cc2ccc(O)cc2)NC(=O)[C@@H]2CCCN2C(=O)C(Cc2ccccc2)NC1=O` (single isomer, unassigned), the GHI was 0.07.
For `C[C@@H]1NC(=O)[C@H]([C@@H](C)O)NC(=O)C(CCCCN)NC(=O)[C@@H](Cc2c[nH]c3ccccc23)NC(=O)C(Cc2ccccc2)NC(=O)[C@H]2CCCN2C1=O` (single isomer, unassigned) the value was 166; for `C[C@@H](O)[C@@H]1NC(=O)[C@H](Cc2ccc(N)cc2)NC(=O)[C@H](Cc2cn(C)c3ccccc23)NC(=O)[C@H](Cc2ccccc2)NC(=O)[C@H](Cc2ccccc2)NC(=O)CCCCCCNC(=O)[C@H](Cc2ccccc2)NC1=O` (stereo in doubt), 1.8; for `C[C@@H](O)[C@H](NC(=O)[C@@H]1CSSC[C@H](NC(=O)[C@H](N)Cc2ccc3ccccc3c2)C(=O)N[C@@H](Cc2ccc(O)cc2)C(=O)N[C@H](Cc2c[nH]c3ccccc23)C(=O)N[C@@H](CCCCN)C(=O)N[C@@H]([C@@H](C)O)C(=O)N1)C(N)=O`, 0.19.
In turn, `COc1ccc2[nH]cc(C[C@@H]3NC(=O)[C@H](Cc4ccccc4)NC(=O)[C@H](Cc4ccccc4)NC(=O)CCCCCCNC(=O)[C@H](Cc4ccccc4)NC(=O)[C@H]([C@@H](C)O)NC(=O)[C@H](CCCCN)NC3=O)c2c1` (stereo in doubt) displayed a GHI of 50.
The value for `CC(C)[C@H](NC(=O)[C@H](CCCCN)NC(=O)[C@@H](Cc1c[nH]c2ccccc12)NC(=O)[C@H](Cc1ccc(O)cc1)NC(=O)[C@H](C)NC(=O)[C@H](N)Cc1ccccc1)C(=O)N[C@@H](C)C(=O)N[C@@H](Cc1ccc2ccccc2c1)C(N)=O` (H-[dF]AY[dW]KVA[2Nal]-NH2) was 15; that for `CC(C)[C@@H]1NC(=O)[C@H](CCCCN)NC(=O)[C@@H](Cc2c[nH]c3ccccc23)NC(=O)[C@H](Cc2ccc(O)cc2)NC(=O)[C@@H](NC(=O)[C@H](N)Cc2ccc3ccccc3c2)CSSC[C@@H](C(=O)N[C@@H](Cc2ccc3ccccc3c2)C(N)=O)NC1=O` (H-[d2Nal]CY[dW]KVC[2Nal]-NH2; disulfide 2-7) was 11; that for `C[C@@H](O)[C@H](NC(=O)[C@H](Cc1ccccc1)NC(=O)[C@@H](NC(=O)[C@H](CCCCN)NC(=O)[C@@H](Cc1c[nH]c2ccccc12)NC(=O)[C@H](Cc1ccc(O)cc1)NC(=O)[C@H](Cc1ccc(Cl)cc1)NC(=O)[C@H](N)Cc1ccccc1)[C@@H](C)O)C(N)=O` (H-[dF][Phe(4-Cl)]Y[dW]KTFT-NH2) was 3.4.
The value for `CC(C)[C@H](NC(=O)[C@H](CCCCN)NC(=O)[C@@H](Cc1c[nH]c2ccccc12)NC(=O)[C@H](Cc1ccc(O)cc1)NC(=O)[C@H](Cc1ccccc1)NC(=O)[C@H](N)Cc1ccccc1)C(=O)N[C@@H](Cc1ccccc1)C(=O)N[C@H](C(N)=O)[C@@H](C)O` (H-[dF]FY[dW]KVFT-NH2) was 111.
The value for `C[C@@H](O)[C@@H]1NC(=O)[C@H](CCCCN)NC(=O)[C@H](Cc2c[nH]c3ccc(F)cc23)NC(=O)[C@H](Cc2ccccc2)NC(=O)[C@H](Cc2ccccc2)NC(=O)CCCCCCNC(=O)[C@H](Cc2ccccc2)NC1=O` (stereo in doubt) was 6.7.
As to `C[C@@H](O)[C@@H]1NC(=O)C(CCCCN)NC(=O)[C@@H](Cc2c[nH]c3ccccc23)NC(=O)C(Cc2ccccc2)NC(=O)[C@H](Cc2ccccc2)NC(=O)C(Cc2ccccc2)NC1=O` (single isomer, unassigned), the GHI amounted to 3.71.

The values are drawn from ChEMBL document CHEMBL1128385, “Three-dimensional quantitative structure-activity relationships of somatostatin analogues. 1. Comparative molecular field analysis of growth hormone release-inhibiting potencies” (J Med Chem, 1995).
